Laboratory results as given in ChEMBL document CHEMBL3871264, “Design of a novel thiophene inhibitor of 15-lipoxygenase-1 with both anti-inflammatory and neuroprotective properties” (Eur J Med Chem, 2016).
Calls of active or inactive are those of the source. The calls are words filed in the database; no cut-off is given here.

T1: Polyunsaturated fatty acid lipoxygenase ALOX15 (Homo sapiens, UniProt P16050)
T1 sequence (P16050 whole entry): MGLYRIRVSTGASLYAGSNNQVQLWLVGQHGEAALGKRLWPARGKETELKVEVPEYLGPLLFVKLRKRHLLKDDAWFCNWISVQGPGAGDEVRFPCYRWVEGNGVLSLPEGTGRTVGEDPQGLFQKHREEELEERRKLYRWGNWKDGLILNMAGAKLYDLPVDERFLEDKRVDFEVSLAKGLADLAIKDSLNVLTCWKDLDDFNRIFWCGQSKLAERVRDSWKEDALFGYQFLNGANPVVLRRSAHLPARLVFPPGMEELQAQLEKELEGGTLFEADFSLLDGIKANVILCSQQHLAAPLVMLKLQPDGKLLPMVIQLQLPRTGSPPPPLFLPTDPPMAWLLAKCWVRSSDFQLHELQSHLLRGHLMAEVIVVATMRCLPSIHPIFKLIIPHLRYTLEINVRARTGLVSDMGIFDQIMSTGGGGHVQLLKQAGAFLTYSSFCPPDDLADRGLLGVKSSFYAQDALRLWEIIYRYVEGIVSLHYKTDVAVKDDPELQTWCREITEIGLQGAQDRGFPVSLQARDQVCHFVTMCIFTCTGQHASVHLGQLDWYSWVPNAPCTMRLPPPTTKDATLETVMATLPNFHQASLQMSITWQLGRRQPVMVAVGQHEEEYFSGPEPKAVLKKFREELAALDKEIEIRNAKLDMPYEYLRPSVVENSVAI

T2: Polyunsaturated fatty acid lipoxygenase ALOX15 (Mus musculus) (UniProt P39654)
T2 sequence (whole entry): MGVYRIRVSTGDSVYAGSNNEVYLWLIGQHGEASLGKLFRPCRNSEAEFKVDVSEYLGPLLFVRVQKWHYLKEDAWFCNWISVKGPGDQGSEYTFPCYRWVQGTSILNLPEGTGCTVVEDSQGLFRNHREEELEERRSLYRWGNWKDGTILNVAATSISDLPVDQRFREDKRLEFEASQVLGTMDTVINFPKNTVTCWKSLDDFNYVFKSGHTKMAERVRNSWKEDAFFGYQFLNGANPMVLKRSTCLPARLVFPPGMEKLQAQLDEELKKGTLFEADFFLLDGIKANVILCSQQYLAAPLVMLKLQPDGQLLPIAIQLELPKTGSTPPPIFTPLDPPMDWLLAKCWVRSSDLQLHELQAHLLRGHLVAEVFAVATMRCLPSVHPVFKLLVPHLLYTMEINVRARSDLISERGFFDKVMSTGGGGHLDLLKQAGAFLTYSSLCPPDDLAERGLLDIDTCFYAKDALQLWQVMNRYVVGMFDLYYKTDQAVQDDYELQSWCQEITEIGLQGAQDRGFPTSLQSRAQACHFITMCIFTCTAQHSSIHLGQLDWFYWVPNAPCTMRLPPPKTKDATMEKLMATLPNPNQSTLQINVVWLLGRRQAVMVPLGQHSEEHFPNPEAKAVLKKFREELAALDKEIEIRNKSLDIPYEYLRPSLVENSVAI


Tests used:
[1] = target: T1, Polyunsaturated fatty acid lipoxygenase ALOX15; assay: Inhibition of human 15-LOX-1 assessed as reduction in conversion of linoleic acid to 13(S)-HpODE incubated for 10 mins followed by linoleic acid addition by UV-absorbance analysis
[2] = target: T2, Polyunsaturated fatty acid lipoxygenase ALOX15 (Mus musculus); assay: Inhibition of 15-LOX-1 in mouse HT22 cells assessed as protection against glutamate-induced cell death by measuring increase in cell viability at 1 uM cotreated with glutamate measured for 16 to 20 hrs by MTT assay; type: cell-based; settings: HT-22, in the assay text read “14 to 16 hrs” for “16 to 20 hrs”
In short: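 HT-22 cells were seeded at 8x10^3 per well and incubated overnight. They were challenged with 4 mM glutamate in DMEM/10% FCS. Inhibitor was given either with glutamate (1-20 µM; PD146176 at 1 µM) or added at 5 or 10 µM 2, 4, 6 or 8 h after glutamate. After 14-16 h, MTT was added at 0.5 mg/mL for 1 h at 37 °C. Formazan was dissolved in DMSO and read at 570 nm minus 630 nm background, expressed relative to control. Three experiments were run with 6-8 replicates each.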

[3] = target: T2, Polyunsaturated fatty acid lipoxygenase ALOX15 (Mus musculus); assay: Inhibition of 15-LOX-1 in mouse HT22 cells assessed as protection against glutamate-induced cell impedance at 1 uM cotreated with glutamate up to 16 hrs by real time cell viability assay; type: cell-based; settings: HT-22
In short: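 HT-22 cells were seeded at 8x10^3 per well, incubated overnight, then given 4 mM glutamate. Inhibitor was either co-applied (1-20 µM; PD146176 at 1 µM) or added at 10 µM 2, 4, 6 or 8 h after glutamate. Impedance was recorded in real time for 16-20 h, with cell index normalized just before glutamate addition.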

[4] = target: T2, Polyunsaturated fatty acid lipoxygenase ALOX15 (Mus musculus); assay: Inhibition of 15-LOX-1 in mouse HT22 cells assessed as inhibition of glutamate-induced lipid peroxidation at 1 uM incubated for 14 to 16 hrs by BODIPY 581/591 C11 staining based FACS analysis; type: cell-based; settings: HT-22
In short: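 HT-22 cells were seeded at 5x10^4 per well and incubated overnight. They were then exposed to 4 mM glutamate in DMEM/10% FCS, with or without 10 µM test inhibitor or 1 µM PD146176, for 6-7 h or 14-16 h. Cells were stained with BODIPY 581/591 C11 at 2 µM final for 1 h at 37 °C. The red-to-green fluorescence shift was read by flow cytometry (488 nm excitation). At least 3 experiments were run, each in triplicate.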

[5] = compound: CCCCNC(=O)c1cc(-c2ccccc2)sc1N; assay: Competitive inhibition of human 15-LOX-1 assessed as apparent Km at 5 uM by Lineweaver-Burk plot analysis (reference value: 9.1 +/- 3.4 microM)
In short: (§1)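 Purified enzyme activity was read as UV absorbance at 234 nm of the product formed from linoleic acid substrate, in 96-well format. Substrate-dependence runs were done with and without inhibitor. Apparent Km and Vmax were derived from Lineweaver-Burk plots.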

[6] = compound: CCCCNC(=O)c1cc(-c2ccccc2)sc1N; assay: Competitive inhibition of human 15-LOX-1 assessed as apparent Km at 15 uM by Lineweaver-Burk plot analysis (reference value: 9.1 +/- 3.4 microM); in short: as §1

IC50 [1]	Molecule	other results
> 50 µM	CCCCNC(=O)c1c(N)sc(-c2ccccc2)c1C	
50 to 67.3 µM	CCCCn1c(=O)[nH]c2sc(-c3ccccc3)cc2c1=O	
50 to 519 µM	CCCCNC(=O)c1cc(-c2ccc(Cl)cc2)sc1N	
50 to 61.4 µM	CCCCCc1cc(C(=O)NCCCC)c(N)s1	
50 to 81.7 µM	Nc1sc(-c2ccccc2)cc1C(=O)NCCCCc1ccccc1	
50 to 152 µM	CCCCN(CCCC)C(=O)c1cc(-c2ccccc2)sc1N	
50 to 65.3 µM	CCCCNC(=O)c1cc(CC)sc1N	
50 to 354 µM	CCCCNC(=O)c1cc(C)sc1N	
50 to 65.4 µM	CCCCNC(=O)c1cc(CCC)sc1N	
50 to 115 µM	CCCCNC(=O)c1cc(Cc2ccccc2)sc1N	
> 50 µM	CCCCNC(=O)c1c(N)sc(-c2ccccc2)c1CCCC	
	c1ccc2c(c1)SCc1c-2[nH]c2ccccc12	inhibition [2]: Active; inhibition [3]: Active; inhibition [4]: Active
50 to 71.1 µM	CCCCNC(=O)c1cc(-c2ccc(Br)cc2)sc1N	
	Polyunsaturated fatty acid lipoxygenase ALOX15 (Homo sapiens), P16050 (protein) MGLYRIRVSTGASLYAGSNNQVQLWLVGQHGEAALGKRLWPARGKETELKVEVPEYLGPLLFVKLRKRHLLKDDAWFCNWISVQGPGAGDEVRFPCYRWVEGNGVLSLPEGTGRTVGEDPQGLFQKHREEELEERRKLYRWGNWKDGLILNMAGAKLYDLPVDERFLEDKRVDFEVSLAKGLADLAIKDSLNVLTCWKDLDDFNRIFWCGQSKLAERVRDSWKEDALFGYQFLNGANPVVLRRSAHLPARLVFPPGMEELQAQLEKELEGGTLFEADFSLLDGIKANVILCSQQHLAAPLVMLKLQPDGKLLPMVIQLQLPRTGSPPPPLFLPTDPPMAWLLAKCWVRSSDFQLHELQSHLLRGHLMAEVIVVATMRCLPSIHPIFKLIIPHLRYTLEINVRARTGLVSDMGIFDQIMSTGGGGHVQLLKQAGAFLTYSSFCPPDDLADRGLLGVKSSFYAQDALRLWEIIYRYVEGIVSLHYKTDVAVKDDPELQTWCREITEIGLQGAQDRGFPVSLQARDQVCHFVTMCIFTCTGQHASVHLGQLDWYSWVPNAPCTMRLPPPTTKDATLETVMATLPNFHQASLQMSITWQLGRRQPVMVAVGQHEEEYFSGPEPKAVLKKFREELAALDKEIEIRNAKLDMPYEYLRPSVVENSVAI	Km [5]: 14.2 µM; Km [6]: 38.2 µM

Molecule	IC50 [1]	other results
CCCCNC(=O)c1c(N)sc(-c2ccc(Cl)cc2)c1CCCC	> 50 µM	
